NPY-Y1 antag: blocks the human neuropeptide Y Y1 receptor | HEK293-CNG Y1 cells, membrane potential fluorescence; NPY at EC95, then isoproterenol | 200,000 tested, 1% active | P25929 | inhibition, % at 3.6 µM;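 active = inhibition above the campaign mean inhibition of all tested compounds plus 3 SD, cut at about 20% in these data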;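 also: 0% = DMSO wells given NPY plus isoproterenol and 100% = isoproterenol alone without NPY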
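Benchmarks – high control isoproterenol alone, low control NPY with isoproterenol · Material – HEK293 Y1/CNG channel cell line · Times – dye 3 h, compound 60 min room temperature, stimulation 45 min · Probe or stimulus – NPY (25 nM), isoproterenol (1 µM), Ro 20-1724 (25 µM) · Evaluation – % inhibition of NPY effect · Signal – fluorescence, membrane potential probe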
NPY Y2 blocker: NPY-Y2 (human) receptor antagonism; NPY-Y2 expressing cells, antagonist mode; P49146; 140,000 tested, 0.99% active; inhibition, % at 2.7 µM;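 also: 0% = vehicle with agonist challenge and 100% = reference antagonist with challenge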
Target sequence (P49146 whole entry, looked up): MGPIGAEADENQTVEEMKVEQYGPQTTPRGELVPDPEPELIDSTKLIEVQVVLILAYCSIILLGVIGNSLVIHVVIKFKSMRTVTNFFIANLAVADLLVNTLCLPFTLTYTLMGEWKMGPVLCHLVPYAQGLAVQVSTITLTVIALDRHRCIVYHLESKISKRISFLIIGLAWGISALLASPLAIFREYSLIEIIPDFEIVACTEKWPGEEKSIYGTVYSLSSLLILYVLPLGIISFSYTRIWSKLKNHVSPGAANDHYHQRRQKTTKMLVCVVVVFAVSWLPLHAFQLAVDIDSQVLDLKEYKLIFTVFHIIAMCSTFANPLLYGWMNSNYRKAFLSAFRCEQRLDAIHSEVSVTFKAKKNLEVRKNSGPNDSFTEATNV
NPY-Y2 PAM-ag: potentiators or agonists of human neuropeptide Y receptor Y2; P49146; cells expressing NPY-Y2, potentiator/agonist read-out; activation, % at 3.6 µM; 220,000 tested, 0.45% active; in the data active = activation above about 27%;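 also: cells stimulated with NPY near EC25 plus isoproterenol at EC100; 0% = vehicle plus submaximal agonist and 100% = vehicle plus saturating agonist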
NPY1 pot ag: human NPY-Y1 potentiation or agonism, primary screen; 220,000 tested, 0.37% active; activation, % at 3.6 µM; P25929; NPY-Y1 expressing cells, potentiator/agonist activation; in the data active = activation above about 33%, passing the limit was not always enough;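 also: cells stimulated with NPY at EC10 then isoproterenol at EC100; 0% = low agonist plus stimulus and 100% = saturating agonist plus stimulus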
NPY-Y1 ant conf: confirmation of human neuropeptide Y receptor Y1 antagonists; shares compounds with NPY-Y1 antag; HEK293-CNG NPY-Y1, membrane potential fluorescence, cAMP; NPY challenge against isoproterenol-raised cAMP; inhibition, % at 3.6 µM; 1,200 tested, 21% active; in the data active = inhibition above about 20%;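 also: 0% = vehicle with agonist plus stimulus and 100% = stimulus alone without agonist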
NPY2 antag ctr: counter-screen for NPY-Y1 antagonists: human NPY-Y2 antagonism; shares compounds with NPY-Y1 antag; inhibition, % at 3.6 µM; 1,200 tested, 28% active; HEK293 NPY-Y2 CNG membrane potential fluorescence; cells given NPY, then isoproterenol;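 also: 0% = DMSO with agonist challenge and 100% = reference antagonist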
NPY-Y2 pot conf: confirmation of human NPY-Y2 receptor potentiators or agonists; 450 tested, 20% active; AID 1539; activation, % at 3.6 µM; shares compounds with NPY-Y2 PAM-ag; cell-based NPY-Y2 potentiator/agonist assay; in the data active = activation above about 33%
NPY-Y1 counter: NPY-Y1 potentiation or agonism as NPY-Y2 counter-screen; Y1 HEK293-CNG cells, membrane potential fluorescence; 450 tested, 20% active; activation, % at 3.6 µM; shares compounds with NPY-Y2 PAM-ag; in the data active = activation above about 45%;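 also: cells stimulated with submaximal NPY then isoproterenol with phosphodiesterase inhibitor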
NPY-Y1 ag 2: human NPY-Y1 agonism as NPY-Y2 potentiator counter-screen; shares compounds with NPY-Y2 PAM-ag; HEK293 Y1-CNGC, membrane potential fluorescence; activation, % at 3.6 µM; 450 tested, 37% active;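 active = activation above the mean of DMSO-only control wells plus 3 SD, cut at about 18% in these data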;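 also: cells stimulated with 1 µM isoproterenol plus the PDE inhibitor Ro 20-1724; 0% = isoproterenol with DMSO and no NPY and 100% = 40 nM NPY; Y1 agonists lower the membrane potential dye signal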
CNGC inh: blocks CNG channel activity, counter-screen for NPY-Y2 potentiators | shares compounds with NPY-Y2 PAM-ag | HEK293-CNG parental, isoproterenol cAMP, membrane potential fluorescence | inhibition, % at 3.6 µM | 450 tested, 32% active;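 active = inhibition above the control-well mean plus 3 SD of those wells, cut at about 22% in these data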;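 also: 0% = DMSO with isoproterenol and 100% = DMSO without isoproterenol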
Y2 agonist ctr: counter-screen for NPY-Y2 potentiators: agonists of human NPY-Y2; shares compounds with NPY-Y2 PAM-ag; HEK293 Y2/CNGC cells, membrane potential fluorescence, agonist mode; activation, % at 3.6 µM; 450 tested, 56% active; AID 1710;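 active = activation above the mean of solvent-only control wells plus 3 SD, cut at about 10% in these data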;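 also: cells stimulated by isoproterenol with no NPY added so direct agonism is tested; 0% = DMSO with isoproterenol alone and 100% = NPY at EC100 plus isoproterenol; agonism lowers probe fluorescence through less cAMP and CNG channel opening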
The depositor's hits bear a star; x = not tested or not shown. Rows were chosen to be rich in hits. Some 1.9% of all compounds tested hit in one or more screens of this group. Rule as the data show it, unless noted: active = inhibition above about 17%; inactive = the rest.

SMILES	NPY-Y1 antag	NPY Y2 blocker	NPY-Y2 PAM-ag	NPY1 pot ag	NPY-Y1 ant conf	NPY2 antag ctr	others
Oc1ccccc1-n1c(-c2ccccc2)ccc1-c1ccccc1	x	x	5	24	x	x
CC1CCCC(NC(=O)CSc2ccc(F)cc2)C1C (stereo not given)	67*	x	5	1	5	2
CCOc1ccc(NC(=S)N2CCN(C/C=C/c3ccccc3)CC2)cc1	1	x	12	6	x	x
CN(C)c1ccnc(N(Cc2ccccc2)Cc2ccccc2)c1C#N	39*	8	-31	-33	48*	83*
Cc1cc(C)c(S(=O)(=O)Nc2ccc3c4c(cccc24)CC3)c(C)c1	23*	8	-51	-64	9	37*
c1ccc(CN2CCN(c3nc(-c4ccccc4)nc(-n4ccnc4)n3)CC2)cc1	40*	16	-31	-116	24*	23*
Cc1cccc(C)c1NC(=O)C(NC(=O)CN1C(=O)c2ccccc2C1=O)c1ccccc1 (stereo not given)	5	0	5	11	x	x
COc1ccc(C2c3c(-c4ccccc4O)n[nH]c3C(=O)N2Cc2ccco2)cc1OC (stereo not given)	x	x	-29	-21	x	x
COC(=O)CSc1nc(N)c(C#N)c(-c2ccc(O)cc2)c1C#N	x	x	-25	4	x	x
S=c1[nH]nc(-c2ccc3ccccc3n2)o1	20*	12	-11	-3	11	7
O=C(OCc1nnc(-c2ccccc2)o1)c1ccco1	2	-2	-13	-3	x	x
Cn1c(N)c(C(=O)COC(=O)CNS(=O)(=O)c2cccc(Cl)c2)c(=O)n(C)c1=O	2	2	3	9	x	x
CC(Sc1nnc(-c2cccs2)n1Cc1ccccc1)C(=O)NCc1ccc2c(c1)OCO2 (stereo not given)	24*	15	9	3	7	7
CNc1ccc(/C=C(\CCC(=O)O)c2nc3ccccc3s2)cc1[N+](=O)[O-]	26*	15	-24	-79	39*	52*
Nc1c(-c2ccccc2)c(CSc2nc3ccccc3[nH]2)nn1-c1ccc(Cl)cc1	3	2	29*	13	x	x	NPY-Y2 pot conf=33;NPY-Y1 counter=29;NPY-Y1 ag 2=17;CNGC inh=21;Y2 agonist ctr=33*
Cc1ccc(-c2cc(C(=O)Nc3cc(C)on3)c3ccccc3n2)c(C)c1	35*	9	-41	-115	29*	51*
O=c1cc(CN2CCc3ccccc32)c2ccc(O)cc2o1	1	x	0	-24	x	x
